Assay results: ChEMBL document CHEMBL1137710, “Synthesis and in vitro antitumor activity of new quinoxaline derivatives” (2009)

Experiments:
Assay type in all cases: functional
[1] = test system: KM12; assay: Growth inhibition of human KM12 cells after 48 hrs by sulforhodamine B assay; conditions: KM12, 48 h
Outline: (§1)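 NCI 60-human-tumor-cell-line panel, with compounds tested over a 5-log dose range. Values are taken from dose-response curves as log10 molar concentrations: GI50 is 50% net growth inhibition, TGI is total growth inhibition, and LC50 is 50% net cell death.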

[2] = test system: UACC-257; assay: Growth inhibition of human UACC257 cells after 48 hrs by sulforhodamine B assay; conditions: UACC-257, 48 h
Outline: (§2)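 Run in the NCI 60-human-tumour-cell-line panel, tested over a 5-log dose range. Dose–response curves gave three values per cell line, each as a log10 molar concentration: GI50 (50% inhibition of net cell growth), TGI (total inhibition of net growth) and LC50 (50% net cell death). The mean graph midpoint is the arithmetic mean over all lines, with insensitive lines entered at the highest concentration tested.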

[3] = test system: NCI-H460; assay: Growth inhibition of human NCI-H460 cells after 48 hrs by sulforhodamine B assay; conditions: NCI-H460, 48 h; outline: as §1
[4] = test system: SK-MEL-5; assay: Growth inhibition of human SK-MEL-5 cells after 48 hrs by sulforhodamine B assay; conditions: SK-MEL-5, 48 h; outline: as §1
[5] = test system: SF-539; assay: Growth inhibition of human SF539 cells after 48 hrs by sulforhodamine B assay; conditions: SF-539, 48 h; outline: as §1
[6] = test system: NCI-H226; assay: Growth inhibition of human NCI-H226 cells after 48 hrs by sulforhodamine B assay; conditions: NCI-H226, 48 h; outline: as §1
[7] = test system: CCRF-CEM; assay: Growth inhibition of human CCRF-CEM cells after 48 hrs by sulforhodamine B assay; outline: as §1
[8] = test system: T47D; assay: Growth inhibition of human T47D cells after 48 hrs by sulforhodamine B assay; outline: as §2
[9] = test system: Malme-3M; assay: Growth inhibition of human MALME-3M cells after 48 hrs by sulforhodamine B assay; outline: as §1
[10] = test system: MOLT-4; assay: Growth inhibition of human MOLT4 cells after 48 hrs by sulforhodamine B assay; conditions: MOLT-4, 48 h; outline: as §1
[11] = test system: DU-145; assay: Growth inhibition of human DU145 cells after 48 hrs by sulforhodamine B assay; conditions: DU-145, 48 h; outline: as §1
[12] = test system: RXF 393; assay: Growth inhibition of human RXF393 cells after 48 hrs by sulforhodamine B assay; conditions: RXF 393, 48 h; outline: as §1
[13] = test system: HT-29; assay: Growth inhibition of human HT-29 cells after 48 hrs by sulforhodamine B assay; conditions: HT-29, 48 h; outline: as §1
[14] = test system: SR; assay: Growth inhibition of human SR cells after 48 hrs by sulforhodamine B assay; outline: as §2
[15] = test system: A549; assay: Growth inhibition of human A549 cells after 48 hrs by sulforhodamine B assay; conditions: A549, 48 h; outline: as §1
[16] = test system: HOP-92; assay: Growth inhibition of human HOP92 cells after 48 hrs by sulforhodamine B assay; conditions: HOP-92, 48 h; outline: as §1
[17] = test system: EKVX; assay: Growth inhibition of human EKVX cells after 48 hrs by sulforhodamine B assay; outline: as §1
[18] = test system: COLO 205; assay: Growth inhibition of human COLO205 cells after 48 hrs by sulforhodamine B assay; conditions: COLO 205, 48 h; outline: as §1
[19] = test system: SNB-75; assay: Growth inhibition of human SNB75 cells after 48 hrs by sulforhodamine B assay; conditions: SNB-75, 48 h; outline: as §2
[20] = test system: BT-549; assay: Growth inhibition of human BT549 cells after 48 hrs by sulforhodamine B assay; conditions: BT-549, 48 h; outline: as §1
[21] = test system: ACHN; assay: Growth inhibition of human ACHN cells after 48 hrs by sulforhodamine B assay
[22] = test system: MDA-MB-231; assay: Growth inhibition of human MDA-MB-231 cells after 48 hrs by sulforhodamine B assay; conditions: MDA-MB-231, 48 h; outline: as §1
[23] = test system: TK-10; assay: Growth inhibition of human TK10 cells after 48 hrs by sulforhodamine B assay; conditions: TK-10, 48 h; outline: as §2
[24] = test system: SF-295; assay: Growth inhibition of human SF295 cells after 48 hrs by sulforhodamine B assay; conditions: SF-295, 48 h; outline: as §1
[25] = test system: SK-OV-3; assay: Growth inhibition of human SKOV3 cells after 48 hrs by sulforhodamine B assay; conditions: SK-OV-3, 48 h; outline: as §1
[26] = test system: SK-MEL-2; assay: Growth inhibition of human SK-MEL-2 cells after 48 hrs by sulforhodamine B assay; conditions: SK-MEL-2, 48 h; outline: as §1
[27] = test system: OVCAR-5; assay: Growth inhibition of human OVCAR5 cells after 48 hrs by sulforhodamine B assay; conditions: OVCAR-5, 48 h; outline: as §1
[28] = test system: NCI-H23; assay: Growth inhibition of human NCI-H23 cells after 48 hrs by sulforhodamine B assay; conditions: NCI-H23, 48 h; outline: as §1
[29] = read-out: pLC50 (the source's name) (converted)

COc1ccc(CNc2nc3cc(N)cc(N)c3nc2-c2ccccc2)cc1OC
GI50 [1]: 13.2 µM
LC50 (50% net cell kill) [1]: 72.4 µM
TGI ([1]; read-out: pTGI (converted)): 30.9 µM
GI50 [2]: 12.9 µM
CC50 [2, 29]: 55 µM
TGI ([2]; read-out: pTGI (converted)): 26.9 µM
GI50 [3]: 24 µM
LC50 (50% net cell kill) [3]: > 100 µM
TGI ([3]; read-out: pTGI (converted)): 91.2 µM
GI50 [4]: 10 µM
CC50 [4, 29]: 77.6 µM
TGI ([4]; read-out: pTGI (converted)): 27.5 µM
GI50 [5]: 20 µM
LC50 [5]: > 100 µM
TGI ([5]; read-out: pTGI (converted)): 45.7 µM
GI50 [6]: 14.5 µM
LC50 [6]: 64.6 µM
TGI ([6]; read-out: pTGI (converted)): 30.9 µM
GI50 [7]: 3.47 µM
LC50 [7]: > 100 µM
TGI ([7]; read-out: pTGI (converted)): 70.8 µM
GI50 [8]: 4.47 µM
CC50 [8, 29]: > 100 µM
TGI ([8]; read-out: pTGI (converted)): > 100 µM
GI50 [9]: 5.62 µM
CC50 [9, 29]: 47.9 µM
TGI ([9]; read-out: pTGI (converted)): 18.6 µM
GI50 [10]: 3.47 µM
LC50 [10]: > 100 µM
TGI ([10]; read-out: pTGI (converted)): > 100 µM
GI50 [11]: 0.46 µM
CC50 [11, 29]: > 100 µM
TGI ([11]; read-out: pTGI (converted)): 87.1 µM
GI50 [12]: 19.1 µM
CC50 [12, 29]: > 100 µM
TGI ([12]; read-out: pTGI (converted)): > 100 µM
GI50 [13]: 1.86 µM
LC50 [13]: > 100 µM
TGI ([13]; read-out: pTGI (converted)): 24.5 µM
GI50 [14]: 3.31 µM
LC50 (concentration giving 50% net cell death) [14]: > 100 µM
TGI ([14]; read-out: pTGI (converted)): 18.2 µM
GI50 [15]: 20.9 µM
LC50 [15]: > 100 µM
TGI ([15]; read-out: pTGI (converted)): 50.1 µM
GI50 [16]: 13.5 µM
LC50 (50% net cell death) [16]: 66.1 µM
TGI ([16]; read-out: pTGI (converted)): 29.5 µM
GI50 [17]: 5.89 µM
LC50 (50% net cell kill) [17]: > 100 µM
TGI ([17]; read-out: pTGI (converted)): 30.2 µM
GI50 [18]: 7.94 µM
LC50 (50% net cell kill) [18]: > 100 µM
TGI ([18]; read-out: pTGI (converted)): > 100 µM
GI50 [19]: 16.2 µM
LC50 [19]: 97.7 µM
TGI ([19]; read-out: pTGI (converted)): 39.8 µM
GI50 [20]: 13.5 µM
CC50 [20, 29]: 79.4 µM
TGI ([20]; read-out: pTGI (converted)): 32.4 µM
GI50 [21]: 13.8 µM
CC50 [21, 29]: 81.3 µM
TGI ([21]; read-out: pTGI (converted)): 33.1 µM
GI50 [22]: 11.2 µM
CC50 [22, 29]: 79.4 µM
TGI ([22]; read-out: pTGI (converted)): 29.5 µM
GI50 [23]: 16.6 µM
CC50 [23, 29]: 64.6 µM
TGI ([23]; read-out: pTGI (converted)): 32.4 µM
GI50 [24]: 13.2 µM
LC50 (50% net cell kill) [24]: 58.9 µM
TGI ([24]; read-out: pTGI (converted)): 28.2 µM
GI50 [25]: 21.9 µM
CC50 [25, 29]: > 100 µM
TGI ([25]; read-out: pTGI (converted)): 46.8 µM
GI50 [26]: 8.71 µM
CC50 [26, 29]: > 100 µM
TGI ([26]; read-out: pTGI (converted)): 30.2 µM
GI50 [27]: 20.9 µM
CC50 [27, 29]: 81.3 µM
TGI ([27]; read-out: pTGI (converted)): 41.7 µM
GI50 [28]: 17 µM
LC50 (50% net cell kill concentration) [28]: 91.2 µM
TGI ([28]; read-out: pTGI (converted)): 39.8 µM
